Rtt109 HAT inh = inhibitors of C. albicans Rtt109/Vps75 HAT, primary screen, biochemical, ThioGlo CoA-SH fluorescence, plate reader. Histone acetyltransferase RTT109 (Candida albicans (strain SC5314 / ATCC MYA-2876)), …. purified Rtt109/Vps75, 4 h. inhibition, % at 34.9 µM. hit rate 0.16% among 330,000;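 active = inhibition of at least 50% in every replicate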
Target sequence (Q5AAJ8 whole entry, looked up): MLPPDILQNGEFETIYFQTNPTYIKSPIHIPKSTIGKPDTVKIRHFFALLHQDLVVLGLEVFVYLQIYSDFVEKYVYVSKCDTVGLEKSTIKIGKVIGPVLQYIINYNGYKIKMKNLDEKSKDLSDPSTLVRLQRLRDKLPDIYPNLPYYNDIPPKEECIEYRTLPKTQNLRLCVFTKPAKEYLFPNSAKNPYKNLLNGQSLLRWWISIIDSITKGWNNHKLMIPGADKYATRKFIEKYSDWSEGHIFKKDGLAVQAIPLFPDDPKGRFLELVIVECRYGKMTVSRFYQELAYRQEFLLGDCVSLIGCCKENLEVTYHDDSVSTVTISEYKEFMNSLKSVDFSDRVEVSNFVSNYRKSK
N-glyco inh = increase of ERlucT glycosylation luciferase signal, primary screen, N-linked glycosylation inhibitor project, D54 ERlucT cells, luminescence, set 2. D54 ERlucT glycosylation luciferase reporter, 24 h; percent of 100 nM tunicamycin response. reporter increase, % at 12.5 µM. hit rate 0.23% among 360,000. AID 588692, 2011;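 active = mean luciferase reporter signal, scaled so untreated is 0 and the glycosylation-blocking control 100, at or above a set limit in every replicate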;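 note: luciferase carries N-glycosylation sites so blocking glycosylation raises the light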
SR-BI DiI-HDL act = activators of SR-BI mediated DiI-HDL uptake, primary screen, ldlA[mSR-BI] CHO cells, DiI fluorescence. activation, % at 12.5 µM. AID 504775, 2011. 3 h; 100 = double the neutral-control signal. hit rate 0.096% among 320,000;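 active = mean replicate activation of at least 60% and every replicate at or above 60%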
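material = CHO ldlA[mSR-BI] cells | medium = Ham's F12 with 0.5% BSA, HEPES 25 mM, pH 7.4 | reagent = fluorescent DiI-HDL, 10 µg/mL final | compound dosing = single-point compound dose | incubation = 3 h, 37 °C | measured by = bottom-read fluorescence, 550/595 nm | measure = HDL uptake via cellular fluorescence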
Env fusion inh = inhibitors of HIV-1 Env-driven cell-cell fusion, primary screen, HeLa-JRFL effector, CEM21 target cells, luciferase | AID 651610, 2012 | inhibition, % at 12.3 µM | hit rate 1.1% among 360,000;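 active = mean replicate inhibition score of at least 50 and every replicate individually at or above 50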
PglD inh = C. jejuni PglD acetyltransferase inhibitors, primary screen, biochemical, DTNB colorimetric, single point; purified PglD enzyme, DTNB colorimetric CoA detection; inhibition, % at 12.5 µM; hit rate 0.098% among 360,000; in the data active = inhibition above about 16%, passing the limit was not always enough
SR-BI DiI inh = inhibitors of SR-BI mediated HDL lipid uptake, primary screen, ldlA[mSR-BI] cells, fluorescence, single point. Scavenger receptor class B member 1 (Mus musculus), Q61009. ldlA[mSR-BI] CHO cells, DiI-HDL uptake fluorescence, 3 h. inhibition, % at 12.5 µM. hit rate 0.96% among 320,000;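 active = mean replicate inhibition of at least 70% and a set share of replicates each scoring 70 or more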
A number is an active result; i = inactive; ? = inconclusive; nt = not tested or not shown; ! = a repeat was not active; [ ] = remark or other dose. Rows were chosen to be rich in hits. Some 1.9% of all compounds tested hit in one or more screens of this group.

SMILES	Rtt109 HAT inh	N-glyco inh	SR-BI DiI-HDL act	Env fusion inh	PglD inh	SR-BI DiI inh
C[C@@H]1CCCCO[C@H](CN(C)C(=O)Nc2ccc(C(F)(F)F)cc2)[C@H](C)CN([C@@H](C)CO)C(=O)c2cc(NC(=O)C3CCCCC3)ccc2O1	nt	nt	nt	i	i	nt
COc1ccc(NC(=O)N(C)C[C@@H]2Oc3c(NC(=O)c4ccc(-c5nccs5)cc4)cccc3C(=O)N([C@@H](C)CO)C[C@H]2C)cc1	nt	nt	nt	i	i	nt
C=CCn1c(SCC(=O)NCCc2ccccc2)nc2c([nH]c3ccccc32)c1=O	i	nt	i	57	i	i
NC(=S)N/N=C/c1ccc(-c2cc(Cl)ccc2Cl)o1	i	i	i	nt	i	99
CCC1CN(C(=O)N2CCC(C(=O)NCCc3ccc(OC)cc3OC)CC2)c2ccccc2O1 (stereo not given)	i	i	i	i	i	78
CCC(=O)Oc1ccc(C(=O)Nc2cccc(C(=O)NCC(C)C)c2)cc1	i	i	i	i	nt	i
COc1ccc(S(=O)(=O)Nc2ccc3c(c2)C(=O)N([C@H](C)CO)C[C@@H](C)[C@@H](CN(C)Cc2ccc(C(F)(F)F)cc2)OCCCC[C@@H](C)O3)cc1	nt	nt	nt	55[16.7 µM]	i	nt
CC(C)CC(=O)NCC(C)NC(=O)CC(C)C (stereo not given)	i	i	73.3	i	i	i
COc1ccc(CCNC(=O)CSc2nc(N)c(C#N)c(-c3cccs3)c2C#N)cc1OC	i	i	i	119	i	i
C[C@H](CO)N1C[C@H](C)[C@H](CN(C)C(=O)Cc2cccnc2)Oc2ncc(C#CCc3ccccc3)cc2C1=O	nt	nt	nt	i	i	nt
O=[N+]([O-])c1ccc(O)c(C=Nc2cccc3ccccc23)c1	i	i	i	i	i	i
N/C(=N\OC(=O)c1ccccc1)c1ccccn1	nt	i	i	i	i	i
COCC(=O)Nc1ccc2c(c1)[C@H]1C[C@@H](CC(=O)N[C@@H](C)c3ccccc3)O[C@@H](CO)[C@H]1O2	nt	nt	nt	i	i	nt
Cn1nc(-c2ccc(Cl)cc2)c2cc(C(=O)NCC3CCCO3)sc21 (stereo not given)	i	i	i	i	i	87
N#Cc1ccccc1Cn1cc(/C=N/Nc2ccc([N+](=O)[O-])cn2)c2ccccc21	i	i	i	i	i	96
COc1ccccc1NC(=O)Cn1cnc2sc(C(=O)Nc3cc(OC)c(OC)c(OC)c3)c(C)c2c1=O	i	i	i	i	i	i
Cc1noc(C)c1S(=O)(=O)N(C)C[C@H]1OCCCC[C@@H](C)Oc2ccc(NC(=O)NC3CCCCC3)cc2C(=O)N([C@H](C)CO)C[C@@H]1C	nt	nt	nt	i	i	nt
COCC(=O)N(C)C[C@H]1Oc2ncc(C#Cc3ccccc3)cc2C(=O)N([C@H](C)CO)C[C@H]1C	nt	nt	nt	i	i	nt
O=C(NCC[C@@H]1CC[C@@H](NC(=O)C2CCOCC2)[C@@H](CO)O1)c1ccc(F)cc1	nt	nt	nt	i	i	nt
CCOC(=O)/C=C/[C@H]1CC2(CCO1)SCCCS2	i	i	i	69.3	i	i
CO[C@@H](C(=O)N(C)C[C@H]1OCc2ccccc2-c2ccccc2C(=O)N([C@H](C)CO)C[C@@H]1C)c1ccccc1	nt	nt	nt	i	i	nt
Cc1ccc(S(=O)(=O)Nc2ccc3c(c2)C(=O)N([C@H](C)CO)C[C@H](C)[C@@H](CN(C)C(=O)Cc2ccccc2)OCCCC[C@@H](C)O3)cc1	nt	nt	nt	i	i	nt
O=C(N/N=C\C=C\c1ccc([N+](=O)[O-])o1)c1cccs1	i	41	i	i	i	i
C/C(=C/CCC(C)(O)C1CC[C@@]2(C)[C@@H]3CC=C4[C@@H](CC[C@H](O[C@H]5O[C@@H](CO)[C@H](O)[C@@H](O)[C@@H]5O)C4(C)C)[C@]3(C)C(=O)C[C@]12C)CO[C@@H]1O[C@H](CO)[C@@H](O)[C@H](O)[C@H]1O (stereo not given in full)	i	i	i	88	i	i
COc1ccc(S(=O)(=O)N(C)C[C@@H]2OCCCC[C@@H](C)Oc3ccc(NC(=O)CCCN(C)C)cc3C(=O)N([C@@H](C)CO)C[C@H]2C)cc1	nt	nt	nt	i	i	nt
SMILES	Rtt109 HAT inh	N-glyco inh	SR-BI DiI-HDL act	Env fusion inh	PglD inh	SR-BI DiI inh
Cc1cc(O)c(-c2cc(C(=O)Nc3sc4c(c3C(=O)NCc3ccco3)CCC4)[nH]n2)cc1C	i	i	nt	i	nt	nt
Oc1ccc(-c2nccs2)cc1	i	i	73	i	i	i
COc1cccc(/C=N/NC(=O)c2nc(-c3ccccc3)cc(-c3ccccc3)n2)c1	i	i	i	nt	i	80.7
COC(=O)C[C@@H]1CC[C@@H]2[C@H](COc3ccc(NC(=O)c4cnccn4)cc3C(=O)N2C)O1	nt	nt	nt	nt	i	nt
CCCNC(=O)C(=O)NCCC1=CCCCC1	i	i	i	nt	i	i
CCNc1sc(C(=O)c2cccs2)c(N)c1-c1nc2ccccc2s1	i	i	i	nt	i	98
COc1ccc(S(=O)(=O)Nc2ccc3c(c2)n(C)c(=O)n3C)cc1C	i	31	nt	i	nt	nt
CCOc1ccc2c(c1)-c1c(ssc1=S)C(C)(C)N2C	i	i	i	nt	i	89
CC(C)C[C@H]1CNC(=S)N1C[C@H]1CCCN1C[C@H](Cc1ccc(O)cc1)N1C[C@H](Cc2ccccc2)N(CC2CCCCCC2)C1=S	nt	i	nt	94	i	nt
CCc1nc2ccc(C(=O)Nc3ccc(NC(C)=O)cc3)cc2nc1CC	i	i	i	i	i	83
CCN(CC)C(=O)/C(=C/c1cn(S(=O)(=O)N(C)C)c2ccccc12)NC(=O)c1ccc(OC)cc1	i	i	i	i	nt	88
COc1ccc(OC)c2[nH]c(C(=O)N/N=C/c3ccccc3O)cc12	i	i	i	i	i	123.5
CCCCCCCOC(=O)C[N+](C)(C)CCOC1CC2CCC1(C)C2(C)C (stereo not given)	?	i	69	75	nt	i
CO[C@H]1CN(C)C(=O)c2cc(C#N)ccc2OCC[C@H]2CC[C@@H](OC)[C@@H](CN(C)C(=O)[C@@H]1C)O2	nt	nt	nt	i	i	nt
COc1ccccc1NC(=O)c1cc2cc(Br)ccc2cc1O	i	i	i	57	nt	?
CC(C)NC(=O)N(C)C[C@@H]1Oc2ccc(NC(=O)C3CC3)cc2C(=O)N([C@H](C)CO)C[C@@H]1C	nt	nt	nt	i	i	nt
CO[C@H](CN(C)S(=O)(=O)c1cccc(Cl)c1)[C@H](C)CN([C@@H](C)CO)S(=O)(=O)c1cccc(Cl)c1	nt	nt	nt	nt	i	nt
